Assay [1] concerns the target T1, Glycogen phosphorylase, muscle form (Oryctolagus cuniculus, UniProt P00489).
T1 sequence (P00489 whole entry): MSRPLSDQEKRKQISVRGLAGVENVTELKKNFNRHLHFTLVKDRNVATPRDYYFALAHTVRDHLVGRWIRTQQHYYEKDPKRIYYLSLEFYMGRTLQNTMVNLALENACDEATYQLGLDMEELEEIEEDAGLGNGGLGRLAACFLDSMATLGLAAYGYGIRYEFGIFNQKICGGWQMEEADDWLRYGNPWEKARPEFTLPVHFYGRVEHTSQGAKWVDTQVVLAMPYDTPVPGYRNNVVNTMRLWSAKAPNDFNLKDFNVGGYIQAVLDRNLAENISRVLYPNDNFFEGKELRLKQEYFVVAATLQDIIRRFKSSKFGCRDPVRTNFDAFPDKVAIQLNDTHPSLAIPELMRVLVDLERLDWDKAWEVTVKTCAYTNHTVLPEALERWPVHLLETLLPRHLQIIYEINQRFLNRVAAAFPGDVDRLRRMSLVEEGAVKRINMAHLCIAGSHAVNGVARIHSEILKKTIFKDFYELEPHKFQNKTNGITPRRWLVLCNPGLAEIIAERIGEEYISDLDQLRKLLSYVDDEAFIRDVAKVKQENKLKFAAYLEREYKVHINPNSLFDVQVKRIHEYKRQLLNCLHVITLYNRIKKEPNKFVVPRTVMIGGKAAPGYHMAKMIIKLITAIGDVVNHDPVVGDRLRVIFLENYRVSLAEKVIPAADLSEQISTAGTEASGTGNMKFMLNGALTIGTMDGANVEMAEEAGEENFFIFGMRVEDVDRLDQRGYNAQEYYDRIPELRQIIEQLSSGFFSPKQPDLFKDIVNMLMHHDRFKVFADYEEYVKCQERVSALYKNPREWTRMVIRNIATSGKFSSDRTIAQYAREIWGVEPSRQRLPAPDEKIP
Kind of assay: Inhibition of rabbit muscle glycogen phosphorylase b at pH 6.8 assessed as inorganic phosphate release. The gist of the method:
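Rabbit muscle glycogen phosphorylase b; activity followed by inorganic phosphate release at pH 6.8. Inhibition constants reported as Ki, with part of the values derived from IC50 via the Cheng-Prusoff relation Ki = IC50/(1 + [S]/Km).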

Assay [2] concerns the target T2, Glycogen phosphorylase, muscle form (Oryctolagus cuniculus) (UniProt P00489).
T2 sequence (whole entry): T1 sequence (P00489 whole entry)
Kind of assay: Inhibition of rabbit muscle glycogen phosphorylase b at pH 6.8 assessed as inorganic phosphate release at 1 mM.

Activity calls are given as the source filed them. The calls are words filed in the database; no cut-off is given here.

A word on the Ki: it is a measure of affinity in units of concentration, obtained from inhibition or displacement. `CC(C)(C)C(=O)/N=C1/NC(=O)[C@]2(O[C@H](CO)[C@@H](O)[C@H](O)[C@H]2O)S1`: the Ki in assay [1] came out at 137 µM.

In the case of `Cc1ccc(C(=O)/N=C2/NC(=O)[C@]3(O[C@H](CO)[C@@H](O)[C@H](O)[C@H]3O)S2)cc1`, the Ki in assay [1] stood at 35 µM.

Regarding `Cc1ccc(S(=O)(=O)/N=C2/NC(=O)[C@]3(O[C@H](CO)[C@@H](O)[C@H](O)[C@H]3O)S2)cc1`, the Ki in assay [1] turned out to be 63 µM.

As for `N=C1NC(=O)[C@]2(O[C@H](CO)[C@@H](O)[C@H](O)[C@H]2O)S1`, the Ki in assay [1] is 24 µM.

For the compound `O=C(/N=C1/NC(=O)[C@]2(O[C@H](CO)[C@@H](O)[C@H](O)[C@H]2O)S1)c1ccccc1`, in assay [1], the inhibition constant (Ki) came out at 9 µM.

`O=C1N/C(=N/S(=O)(=O)c2cccc3ccccc23)S[C@@]12O[C@H](CO)[C@@H](O)[C@H](O)[C@H]2O`: the Ki in assay [1] worked out at 29 µM.

As for `O=C(/N=C1/NC(=O)[C@]2(O[C@H](CO)[C@@H](O)[C@H](O)[C@H]2O)S1)c1ccc2ccccc2c1`, in assay [1], the inhibitory constant (Ki) worked out at 10 µM.

A word on the inhibition: it is the percentage by which the read-out fell short of the control. `O=C1N2CCCN=C2S[C@@]12O[C@H](CO)[C@@H](O)[C@H](O)[C@H]2O`: the inhibition result in assay [2] is “inactive”.

In the case of `O=C1N/C(=N/S(=O)(=O)c2ccc3ccccc3c2)S[C@@]12O[C@H](CO)[C@@H](O)[C@H](O)[C@H]2O`, the inhibition constant Ki in assay [1] was 153 µM.

Turning to `O=C1N2CCN=C2S[C@@]12O[C@H](CO)[C@@H](O)[C@H](O)[C@H]2O`, the inhibition in assay [2] was determined as 48%.

In the case of `O=C(/N=C1/NC(=O)[C@]2(O[C@H](CO)[C@@H](O)[C@H](O)[C@H]2O)S1)c1cccc2ccccc12`, in assay [1], the inhibition constant (Ki) stood at 15 µM.

As to `O=C1N/C(=N/S(=O)(=O)c2ccccc2)S[C@@]12O[C@H](CO)[C@@H](O)[C@H](O)[C@H]2O`, the Ki in assay [1] stood at 143 µM.

The record behind these values is ChEMBL document CHEMBL3352009, “Glucopyranosylidene-spiro-iminothiazolidinone, a new bicyclic ring system: synthesis, derivatization, and evaluation for inhibition of glycogen phosphorylase by enzyme kinetic and crystallographic methods” (Bioorg Med Chem, 2014).
